Assay outcomes deposited in PubChem BioAssay by Johns Hopkins Ion Channel Center.
An excerpt weighted towards active compounds, which were near 2.3% of everything screened.
TRPC6 inhibitor: mouse TRPC6 channel inhibition. Q61143. HEK293-TRPC6, membrane potential dye, ACh-evoked depolarization; stronger effect = lower value. B-score at 10 µM. 310,000 tested, 1.1% active. AID 2553;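 active = B-score under library mean minus 3 SD, initial fluorescence not abnormally high, positive integrated signal ratio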;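 also: B-score derived from integrated fluorescence ratio over the kinetic read; more negative B-score means stronger inhibition of depolarization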
Target sequence (Q61143 whole entry, looked up): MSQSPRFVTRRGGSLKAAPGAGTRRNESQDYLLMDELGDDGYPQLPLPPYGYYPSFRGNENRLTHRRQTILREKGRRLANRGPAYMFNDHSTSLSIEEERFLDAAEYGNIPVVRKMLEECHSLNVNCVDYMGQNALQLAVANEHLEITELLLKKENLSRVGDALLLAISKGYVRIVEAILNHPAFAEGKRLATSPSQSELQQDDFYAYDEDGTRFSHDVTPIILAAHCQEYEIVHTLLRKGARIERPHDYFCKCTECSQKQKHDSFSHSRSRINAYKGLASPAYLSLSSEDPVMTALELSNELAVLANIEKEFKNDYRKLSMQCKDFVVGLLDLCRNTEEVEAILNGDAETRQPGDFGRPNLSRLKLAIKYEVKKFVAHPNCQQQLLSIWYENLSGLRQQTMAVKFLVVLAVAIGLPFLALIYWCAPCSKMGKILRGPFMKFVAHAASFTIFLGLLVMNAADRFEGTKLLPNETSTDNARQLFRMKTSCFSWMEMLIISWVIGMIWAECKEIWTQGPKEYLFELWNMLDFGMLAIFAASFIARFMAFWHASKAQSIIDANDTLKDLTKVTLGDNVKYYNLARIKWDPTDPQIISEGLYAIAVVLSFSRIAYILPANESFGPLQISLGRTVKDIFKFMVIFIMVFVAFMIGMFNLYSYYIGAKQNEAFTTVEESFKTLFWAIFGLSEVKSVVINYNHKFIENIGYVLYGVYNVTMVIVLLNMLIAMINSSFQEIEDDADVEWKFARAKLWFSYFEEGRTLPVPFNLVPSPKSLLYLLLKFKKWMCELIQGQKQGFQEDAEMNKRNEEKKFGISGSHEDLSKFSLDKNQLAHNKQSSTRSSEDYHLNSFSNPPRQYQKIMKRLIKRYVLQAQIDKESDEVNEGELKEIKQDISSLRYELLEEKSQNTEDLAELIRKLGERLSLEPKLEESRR
TRPC4 PAM: allosteric potentiators of mouse TRPC4 channel; Q9QUQ5; HEK293 TRPC4beta/mu-opioid, DAMGO EC20, Fluo-4 Ca2+ flux; stronger effect = higher value; AID 2227; 310,000 tested, 0.42% active; B-score at 10 µM;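 active = B-score of calcium response area above 5 SD of library B-scores, with initial fluorescence ratio within 5 SD of library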
TRPC6 activator: mouse TRPC6 channel activation. AID 2550. B-score at 10 µM. 310,000 tested, 0.13% active. HEK293-TRPC6 membrane potential dye fluorescence; stronger effect = higher value. Q61143;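 active = B-score of the integrated fluorescence ratio above library mean plus 3 SD, and starting fluorescence ratio within library mean plus 5 SD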;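 also: higher score means more depolarization so channel activation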
TRPC4 inh: TRPC4 (mouse) channel inhibition | Q9QUQ5 | AID 2247 | HEK293 TRPC4beta/mu-opioid, DAMGO-evoked Fluo4 calcium flux; stronger effect = lower value | B-score at 10 µM | 300,000 tested, 0.39% active;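 active = B-score over 3 SD under the library average, no early fluorescence shift, positive overall ratio signal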
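Material: HEK293 cells with stable TRPC4beta plus mu-opioid receptor expression; probe or stimulus: DAMGO in two steps, submaximal then maximal; technique: Fluo4 calcium fluorescence by kinetic imaging, 5 s 1 Hz baseline; measure: integrated fluorescence ratio relative to baseline, converted to per-well B score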
TRPC4 act: TRPC4 (mouse) channel activation | 310,000 tested, 0.49% active | Q9QUQ5 | B-score at 10 µM | HEK293 TRPC4beta/mu-opioid, Fluo4 calcium fluorescence; stronger effect = higher value;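 active = B-score above 5 SD of library B-scores, and initial fluorescence ratio not above library mean plus 5 SD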;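 also: positive B-score marks a calcium rise read as TRPC4 activation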
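Assay system – TRPC4beta and mu-opioid receptor HEK293 stable cells · Measured by – Fluo4 fluorescence, kinetic · Schedule – dye loading 45 min room temperature, 110 s kinetic read · Read-out – B-scored integrated calcium fluorescence ratio · Controls – buffer and maximal DAMGO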
TRPC4 sel inh 2: mouse TRPC4 off-target activity of TRPC6 inhibitors, second screen; shares compounds with TRPC6 inhibitor; HEK293 TRPC4/MOR, membrane potential dye fluorescence; channel activated by saturating DAMGO dose; inhibition, % at 10 µM; 920 tested, 42% active;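 active = compounds whose fluorescence signal differed from control wells by over 3 SD, either direction, in both duplicate plates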
TRPC4 spec: tests whether TRPC6 inhibitors also affect mouse TRPC4 | shares compounds with TRPC6 inhibitor | HEK293 TRPC4/mu-opioid, membrane potential fluorescence | AID 2777 | activity change, negative = inhibition, % at 10 µM | 920 tested, 61% active;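 active = rise or fall in signal beyond 3 SD of buffer-only wells in both replicate plates, either sign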;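 also: integrated kinetic ratio of fluorescence range over baseline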
HEK293 MPD ctr 2-1: second counter-screen for TRPC6 inhibitors: parental HEK293 cells; shares compounds with TRPC6 inhibitor; parental HEK293 membrane potential dye fluorescence; maximal acetylcholine challenge after compound addition; signal change vs control, % at 10 µM; 920 tested, 31% active;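 active = membrane potential signal moving either way by over 3 SD of the maximum-effect control, in both duplicate plates, meaning non-specific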
HEK293 MPD ctr-1: parental HEK293 nonspecific activity of TRPC6 inhibitors; shares compounds with TRPC6 inhibitor; parental HEK293 membrane potential dye fluorescence; membrane potential signal change, % at 10 µM; 920 tested, 60% active;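 active = membrane potential signal shifting up or down by more than 3 SD of buffer-only wells, on both duplicate plates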
HEK293 MPD ctr-2: parental HEK293 nonspecific activity of TRPC6 modulators | membrane potential signal change, % at 10 µM | AID 488924 | membrane potential dye fluorescence | 2,400 tested, 51% active | shares compounds with TRPC6 inhibitor;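 active = membrane potential signal moves up or down beyond 5 SD from buffer-only wells, on both duplicate plates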
HEK293 MPD ctr 2-2: parental HEK293 nonspecific activity of TRPC6 modulators, second screen; shares compounds with TRPC6 inhibitor; membrane potential dye fluorescence; after compound, maximal acetylcholine stimulation; inhibition, % at 10 µM; 2,400 tested, 14% active; AID 488926;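 active = membrane potential signal drops by more than 5 SD from the mean control signal, in both duplicate plates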
TRPC4 ctr mod: mouse TRPC4 off-target activity of TRPC6 modulators; shares compounds with TRPC6 inhibitor; HEK293 TRPC4/mu-opioid, membrane potential fluorescence; percent change from control (negative = decrease, positive = increase), % at 10 µM; 2,400 tested, 69% active; AID 488927;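 active = membrane potential signal moved up or down beyond 5 SD of buffer control wells, in both duplicate plates, actives on both sides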
TRPC4 ctr inh 2: mouse TRPC4 off-target activity of TRPC6 modulators, second screen; shares compounds with TRPC6 inhibitor; inhibition, % at 10 µM; 2,400 tested, 55% active; HEK293 TRPC4/mu-opioid, membrane potential dye fluorescence; stimulated with maximal-effect DAMGO;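 active = drop in membrane potential signal beyond 5 SD of the control wells in both duplicate plates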;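 also: TRPC4 counter screen for TRPC6 hits run under conditions tuned for TRPC6 not TRPC4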
TRPC6 inh conf: mouse TRPC6 inhibitor confirmation; 3,300 tested, 43% active; AID 488960; inhibition, % at 10 µM; HEK293-TRPC6, membrane potential dye, ACh-evoked depolarization; shares compounds with TRPC6 inhibitor;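 active = fluorescence ratio falls more than 5 SD below the full-stimulation control mean, in both duplicate runs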;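 also: integrated fluorescence ratio of peak minus minimum over baseline after agonist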
TRPC6 act conf: mouse TRPC6 activator confirmation; activation, % at 10 µM; HEK293-TRPC6 membrane potential dye fluorescence, FDSS; shares compounds with TRPC6 inhibitor; 2,800 tested, 11% active; AID 488961;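 active = ratio signal rise beyond 5 SD above unstimulated control wells' mean, seen in both duplicate runs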
Each line names hits and unclear results; the compound was inactive in the other large screens (follow-up assays come after a bar, where shown).

Cc1nnc(C)c2c(C)n(-c3ccc(Cl)c(N)c3)c(C)c12	none
Cc1ccc2nc(N(CCCN(C)C)C(=O)c3ccco3)sc2c1	TRPC6 inhibitor -7.1 | TRPC4 sel inh 2 34% | TRPC4 spec -20% | HEK293 MPD ctr 2-1 inactive | HEK293 MPD ctr-1 -146% | TRPC6 inh conf 78% | TRPC6 act conf inactive
c1ccc(-n2cccc2CNC2CCCCC2)cc1	TRPC6 inhibitor -6.9 | TRPC4 sel inh 2 inactive | TRPC4 spec inactive | HEK293 MPD ctr 2-1 inactive | HEK293 MPD ctr-1 inactive | TRPC6 inh conf inactive
OC(COCCOc1ccc(Br)cc1)CN1CCCCC1 (stereo unspecified)	none
COc1cc(/C=C2\SC(=S)N(NS(=O)(=O)c3ccccc3)C2=O)ccc1O	TRPC6 activator 15 | HEK293 MPD ctr-2 490% | HEK293 MPD ctr 2-2 74% | TRPC4 ctr mod 64% | TRPC4 ctr inh 2 inactive | TRPC6 inh conf inactive | TRPC6 act conf 57%
CN1CCN(CC(O)(c2ccc(Cl)cc2)c2ccc(Cl)cc2)CC1	TRPC6 inhibitor -7.3 | TRPC4 sel inh 2 inactive | TRPC4 spec 4.3% | HEK293 MPD ctr 2-1 inactive | HEK293 MPD ctr-1 1.8% | TRPC6 inh conf inactive | TRPC6 act conf inactive
CC(C)(C)C(=O)Nc1sc(-c2ccccc2)cc1C(=O)O	none
CCCCn1c2ccc(F)cc2c2nnc(NN)nc21	none
CC1CN(C(=O)CSc2nnc(-c3ccc(Cl)cc3)n2C)CC(C)O1 (stereo unspecified)	TRPC6 inhibitor -5.15 | HEK293 MPD ctr-2 inactive | HEK293 MPD ctr 2-2 inactive | TRPC4 ctr mod inactive | TRPC4 ctr inh 2 inactive | TRPC6 inh conf inactive | TRPC6 act conf inactive
Cc1cc(N2CCN(S(=O)(=O)c3ccc(Cl)cc3)CC2)c2ccccc2n1	TRPC6 inhibitor -5.1 | HEK293 MPD ctr-2 -75% | HEK293 MPD ctr 2-2 inactive | TRPC4 ctr mod -22% | TRPC4 ctr inh 2 72% | TRPC6 inh conf inactive | TRPC6 act conf inactive
Fc1ccc(-c2cn(-c3ccccc3)c3[n+]2CCS3)cc1	none
NC(=O)CSc1nnc(-c2cccc(S(=O)(=O)N3CCOCC3)c2)n1C1CCCCCC1	none
Cc1ccc(CNc2ccc3c(c2)nc(C)n3C)cc1	TRPC6 inhibitor -8.1 | TRPC4 sel inh 2 50% | TRPC4 spec -15% | HEK293 MPD ctr 2-1 inactive | HEK293 MPD ctr-1 -176% | TRPC6 inh conf 66% | TRPC6 act conf inactive
OCCN(CC#CC(O)(c1ccccc1)c1ccccc1)CCO	none
Cc1ccccc1Cn1c(C)nc2ccc([N+](=O)[O-])cc2c1=O	none
